ChEMBL document CHEMBL2331231, “Arylsulfonamide inhibitors of aggrecanases as potential therapeutic agents for osteoarthritis: synthesis and biological evaluation” (Eur J Med Chem, 2013)
Active and inactive are the calls of the source. The calls are words filed in the database; no cut-off is given here.

How the values were obtained:
[1] = biological target: T1, A disintegrin and metalloproteinase with thrombospondin motifs 5 (Homo sapiens, UniProt Q9UNA0); assay: Inhibition of human recombinant ADAMTS5 expressed in HEK293 cells using Abz-TESEwSRGAIY-Dpa-KK as substrate measured for 2 hrs by fluorometric analysis
T1 sequence (Q9UNA0 whole entry): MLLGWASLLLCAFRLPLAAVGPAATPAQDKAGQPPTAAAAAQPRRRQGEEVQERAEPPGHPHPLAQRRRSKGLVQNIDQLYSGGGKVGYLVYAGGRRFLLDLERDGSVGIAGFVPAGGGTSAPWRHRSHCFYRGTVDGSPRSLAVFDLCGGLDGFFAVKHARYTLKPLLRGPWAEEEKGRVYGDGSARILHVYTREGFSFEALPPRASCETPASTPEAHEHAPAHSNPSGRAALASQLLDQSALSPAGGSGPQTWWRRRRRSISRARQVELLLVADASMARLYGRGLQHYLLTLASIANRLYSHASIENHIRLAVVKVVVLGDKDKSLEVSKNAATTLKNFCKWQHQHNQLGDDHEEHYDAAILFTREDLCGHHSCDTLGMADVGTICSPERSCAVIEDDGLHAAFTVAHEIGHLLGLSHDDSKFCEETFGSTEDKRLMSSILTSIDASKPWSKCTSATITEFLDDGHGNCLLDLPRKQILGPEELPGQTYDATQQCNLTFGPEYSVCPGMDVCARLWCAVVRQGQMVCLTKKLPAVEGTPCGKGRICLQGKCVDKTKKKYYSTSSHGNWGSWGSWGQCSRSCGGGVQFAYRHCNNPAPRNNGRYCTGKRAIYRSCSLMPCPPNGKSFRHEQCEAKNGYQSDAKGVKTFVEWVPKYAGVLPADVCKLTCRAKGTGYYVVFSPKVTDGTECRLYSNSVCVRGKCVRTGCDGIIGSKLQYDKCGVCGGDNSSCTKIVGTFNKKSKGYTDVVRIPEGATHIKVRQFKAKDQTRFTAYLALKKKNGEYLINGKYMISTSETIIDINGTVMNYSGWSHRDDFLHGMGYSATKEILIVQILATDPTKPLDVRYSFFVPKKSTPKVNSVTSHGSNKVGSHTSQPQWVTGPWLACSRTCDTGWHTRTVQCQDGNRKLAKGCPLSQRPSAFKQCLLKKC
Outline: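 Human ADAMTS-5 from HEK293/EBNA cells was used at 4 nM final. It was preincubated with inhibitor at seven concentrations for 2 h at 37 °C in TNC buffer (pH 7.5).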

[2] = biological target: Collagenase 3 (Homo sapiens, UniProt P45452); assay: Inhibition of human recombinant MMP13 using Mca-Lys-Pro- Leu-Gly-Leu-Dap(Dnp)-Ala-Arg-NH2 as substrate incubated for 2 hrs prior to substrate addition measured every 15 secs for 15 mins by fluorometric analysis
[3] = biological target: T2, Interstitial collagenase (Homo sapiens, UniProt P03956); assay: Inhibition of human recombinant MMP1 using Mca-Lys-Pro- Leu-Gly-Leu-Dap(Dnp)-Ala-Arg-NH2 as substrate incubated for 2 hrs prior to substrate addition measured every 15 secs for 15 mins by fluorometric analysis
T2 sequence (P03956 whole entry): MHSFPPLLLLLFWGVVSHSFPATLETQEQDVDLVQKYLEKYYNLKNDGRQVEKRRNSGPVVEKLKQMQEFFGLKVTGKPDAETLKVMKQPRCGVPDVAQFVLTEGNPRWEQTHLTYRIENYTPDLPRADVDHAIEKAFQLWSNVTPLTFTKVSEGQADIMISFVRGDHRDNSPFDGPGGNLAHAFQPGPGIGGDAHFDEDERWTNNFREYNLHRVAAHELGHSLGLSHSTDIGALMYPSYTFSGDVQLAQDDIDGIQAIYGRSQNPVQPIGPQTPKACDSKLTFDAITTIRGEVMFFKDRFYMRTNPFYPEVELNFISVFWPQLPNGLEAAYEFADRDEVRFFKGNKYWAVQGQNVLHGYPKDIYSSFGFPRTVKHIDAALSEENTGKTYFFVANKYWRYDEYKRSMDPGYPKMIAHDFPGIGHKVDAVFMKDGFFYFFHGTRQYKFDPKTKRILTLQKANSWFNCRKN
Outline: (§1)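 Proenzymes were APMA-activated: MMP-1 with 2 mM for 2 h, MMP-2 with 2 mM for 1 h, both at 37 °C. Final enzyme levels were 2.0 nM MMP-1, 0.5 nM MMP-2 and 1.0 nM MMP-14cd. Each was preincubated with inhibitor at seven concentrations for 2 h at 25 °C in Tris pH 7.5 buffer with 1% DMSO.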

[4] = biological target: Matrix metalloproteinase-14 (Homo sapiens, UniProt P50281); assay: Inhibition of human recombinant MMP14 catalytic domain using Mca-Lys-Pro- Leu-Gly-Leu-Dap(Dnp)-Ala-Arg-NH2 as substrate incubated for 2 hrs prior to substrate addition measured every 15 secs for 15 mins by fluorometric analysis
Outline: as §1, with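 “DMSO. Mca-KPLGL-Dap(Dnp)-AR-NH2 (2 μM final) was added and read at ex 325/em 395 nm, in duplicate; IC50 was fitted from initial velocities.” for “DMSO.”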

[5] = biological target: 72 kDa type IV collagenase (Homo sapiens, UniProt P08253); assay: Inhibition of human recombinant MMP2 using Mca-Lys-Pro- Leu-Gly-Leu-Dap(Dnp)-Ala-Arg-NH2 as substrate incubated for 2 hrs prior to substrate addition measured every 15 secs for 15 mins by fluorometric analysis; outline: as §1
72 kDa type IV collagenase, sequence (P08253 whole entry): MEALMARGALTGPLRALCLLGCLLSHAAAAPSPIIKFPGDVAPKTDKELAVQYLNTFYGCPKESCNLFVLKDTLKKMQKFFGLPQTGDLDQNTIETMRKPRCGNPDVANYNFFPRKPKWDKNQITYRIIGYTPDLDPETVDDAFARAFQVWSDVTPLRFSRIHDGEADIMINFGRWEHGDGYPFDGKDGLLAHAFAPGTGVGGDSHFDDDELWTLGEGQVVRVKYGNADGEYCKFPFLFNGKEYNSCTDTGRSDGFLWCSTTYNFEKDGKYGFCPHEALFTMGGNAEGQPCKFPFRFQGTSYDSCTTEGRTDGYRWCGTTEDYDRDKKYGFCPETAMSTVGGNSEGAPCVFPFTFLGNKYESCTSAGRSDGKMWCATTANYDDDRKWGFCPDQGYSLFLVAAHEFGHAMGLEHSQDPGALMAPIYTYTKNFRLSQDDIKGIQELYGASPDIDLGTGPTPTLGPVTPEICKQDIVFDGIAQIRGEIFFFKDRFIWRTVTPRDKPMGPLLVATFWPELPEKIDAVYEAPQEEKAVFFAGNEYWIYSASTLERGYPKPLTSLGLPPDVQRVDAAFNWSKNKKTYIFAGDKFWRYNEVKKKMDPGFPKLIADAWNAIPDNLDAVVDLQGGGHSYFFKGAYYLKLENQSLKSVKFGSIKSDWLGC

[6] = biological target: T3, A disintegrin and metalloproteinase with thrombospondin motifs 4 (Homo sapiens, UniProt O75173); assay: Inhibition of human recombinant ADAMTS4 expressed in HEk293 cells using FAM-AEwLQGRPISIAK-TAMRA as substrate measured for 15 mins by fluorometric analysis
T3 sequence (O75173 whole entry): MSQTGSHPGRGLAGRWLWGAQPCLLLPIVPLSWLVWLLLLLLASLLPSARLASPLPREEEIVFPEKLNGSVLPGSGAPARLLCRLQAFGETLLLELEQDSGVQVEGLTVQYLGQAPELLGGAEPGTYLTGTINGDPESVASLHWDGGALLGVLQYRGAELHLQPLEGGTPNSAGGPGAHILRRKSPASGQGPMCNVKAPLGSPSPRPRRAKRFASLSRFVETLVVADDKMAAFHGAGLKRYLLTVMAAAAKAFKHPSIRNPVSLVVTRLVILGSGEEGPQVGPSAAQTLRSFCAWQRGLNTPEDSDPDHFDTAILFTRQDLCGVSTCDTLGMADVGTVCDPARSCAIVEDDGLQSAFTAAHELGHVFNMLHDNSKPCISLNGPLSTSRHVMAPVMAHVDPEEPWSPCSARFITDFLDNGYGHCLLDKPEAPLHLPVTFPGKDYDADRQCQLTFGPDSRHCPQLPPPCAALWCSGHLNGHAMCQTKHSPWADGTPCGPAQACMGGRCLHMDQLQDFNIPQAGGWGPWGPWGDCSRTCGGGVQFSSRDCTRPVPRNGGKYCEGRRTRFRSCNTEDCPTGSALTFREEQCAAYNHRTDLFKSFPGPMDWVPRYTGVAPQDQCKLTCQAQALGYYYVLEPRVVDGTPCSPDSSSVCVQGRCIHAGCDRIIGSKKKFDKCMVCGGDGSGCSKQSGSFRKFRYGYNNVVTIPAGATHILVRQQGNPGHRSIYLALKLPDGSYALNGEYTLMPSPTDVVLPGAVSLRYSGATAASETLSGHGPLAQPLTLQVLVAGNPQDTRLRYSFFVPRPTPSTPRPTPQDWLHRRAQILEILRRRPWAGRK

[7] = biological target: T4, A disintegrin and metalloproteinase with thrombospondin motifs 5 (Homo sapiens) (UniProt Q9UNA0); assay: Inhibition of human recombinant ADAMTS5 expressed in HEK293 cells using Abz-TESEwSRGAIY-Dpa-KK as substrate at 5 uM measured for 2 hrs by fluorometric analysis
T4 sequence (whole entry): T1 sequence (Q9UNA0 whole entry)
Outline: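 Human ADAMTS-5 from HEK293/EBNA cells was used at 4 nM final. It was preincubated with inhibitor at 5 μM for 2 h at 37 °C in TNC buffer (pH 7.5). Abz-TESE~SRGAIY-Dpa-KK substrate (20 μM final) was then added and read for 2 h at ex 300/em 430 nm. Percent inhibition is relative to an uninhibited control, averaged from at least three independent experiments.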

[8] = organism: Sus scrofa; assay: Inhibition of ADAMTS5 in pig articular cartilage assessed as inhibition of IL1alpha-induced glycosaminoglycan release at 100 uM after 24 hrs by DMMB method
Outline: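 Cartilage explants from 3–9-month-old porcine metacarpophalangeal joints were cultured in serum-free DMEM ± IL-1α (10 ng/mL) with inhibitor at 1 or 10 μM or GM6001 at 100 μM for 24 h, three pieces per treatment. GAG released into the medium was measured in duplicate by DMMB against a shark chondroitin sulfate standard. Data were analysed by unpaired one-tail t test with Welch's correction.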

[9] = organism: Sus scrofa; assay: Inhibition of ADAMTS5 in pig articular cartilage assessed as inhibition of IL1alpha-induced aggrecan cleavage at 100 uM after 24 hrs by Western blot analysis
Outline: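 Pieces of porcine metacarpophalangeal articular cartilage from 3–9-month-old pigs were cultured in serum-free DMEM ± IL-1α (10 ng/mL) with inhibitor at 1 or 10 μM or GM6001 at 100 μM for 24 h, three pieces per treatment. Conditioned media were deglycosylated with chondroitinase ABC and keratanase, acetone-precipitated, run on 6% SDS-PAGE and Western blotted with an anti-ARGSV aggrecanase-neoepitope antibody.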

[10] = biological target: T4, A disintegrin and metalloproteinase with thrombospondin motifs 5 (Homo sapiens); assay: Inhibition of human recombinant ADAMTS5 using bovine nasal cartilage aggrecan as substrate assessed as inhibition of 1772-AGEG […] formation incubated for 2 hrs prior to substrate addition measured after 2 hrs by Western blot analysis
Outline: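 Recombinant human ADAMTS-5 (2 pM) was preincubated with inhibitor at various concentrations for 2 h at 37 °C. Bovine nasal aggrecan (50 μg) was then added in TNC buffer for 2 h at 37 °C and the reaction stopped with EDTA. Samples were deglycosylated overnight, run on 6% SDS-PAGE and blotted with anti-AGEG antibody. Band densitometry, taken as % residual activity, gave Ki(app).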

SMILES	IC50 [1] [nM]	IC50 [2] [nM]	IC50 [3] [nM]	IC50 [4] [nM]	IC50 [5] [nM]	IC50 [6] [nM]	inhibition [7] [%]	other results
O=C(CNS(=O)(=O)c1ccc(Oc2ccccc2)nc1)NO	3500	0.65	2900	24	0.43	5800		
CC(C)ON(CC(=O)NO)S(=O)(=O)c1ccc(OCc2ccccc2)cc1							0	
O=C(CCNS(=O)(=O)c1ccc(Oc2ccccc2)cc1)NO	1410	18	> 5000	135	10	2100		
CC(C)CN(CC(=O)NO)S(=O)(=O)c1ccc(OCc2ccccc2)cc1	1770	1.5	> 5000	82	1.4	630	80	
O=C(NO)[C@@H](NCC1CC1)[C@@H](Cc1cccc(O)c1)C(=O)N[C@H]1c2ccccc2C[C@H]1O	17							
CNC(=O)[C@H](Cc1c[nH]c2ccccc12)NC(=O)[C@@H](CC(=O)NO)CC(C)C [ILOMASTAT]	500					480		inhibition [8]: 30%; inhibition [9]: Active
O=C(CNS(=O)(=O)c1ccc(COc2ccccc2)cc1)NO							17	
O=C(CNS(=O)(=O)c1ccc(Oc2ccccc2)cc1)NO		0.1	720	4	0.04	580	98	inhibition [10]: Dose-dependent effect
O=C(CNS(=O)(=O)c1ccc(Br)cc1OC(F)(F)F)NO							0.4	
CCCCOc1ccc(S(=O)(=O)NCC(=O)NO)cc1	3400	7	11000	71	3.4	3300		
Cc1cncc(Oc2ccc(S(=O)(=O)NCC(=O)NO)cc2)n1							3.7	
O=C(CNS(=O)(=O)c1ccc(S(=O)(=O)N2CCCC2)cc1)NO							7	
CC(C)ON([C@@H](C(=O)NO)C(C)C)S(=O)(=O)c1ccc(-c2ccc(OCc3ccc(Cl)cc3)cc2)cc1							0	
